E-selectin induc – induces E-selectin expression in human endothelial cells | HUVEC E-selectin immunofluorescence imaging; normalized: neutral wells 0, TNF-alpha wells 100 | activation, % at 7.58 µM | hit rate 0.37% among 260,000;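 active = mean E-selectin-positive cell signal at least 10% of the positive control, reached in at least 60% of replicates, without over 20% cell loss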
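Assay system: HUVEC, human umbilical vein endothelial cells / Amount: 3,000 HUVEC/well / Controls: TNF-alpha positive control, DMSO neutral control / Compound dosing: single concentration / Medium: EGM-2 over gelatin coat / Evaluation: percent E-selectin-positive cells / Signal: immunofluorescence imaging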
XiGFP reactiv – activators of X-chromosome reactivation in mouse fibroblasts | XiGFP mouse fibroblasts, % GFP-positive cells imaging, 3 d; cells co-treated with 5-aza-dC sensitizer; scaled so ellipticine positive control = 100% | AID 743238 | activation, % at 7.58 µM | hit rate 0.055% among 360,000;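 active = mean normalized replicate activation at least 10% and every replicate at or above 10%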;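 note: 0% = median of on-plate neutral control wells and 100% = ellipticine 6 µM median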
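material = 68-5-11 XiGFP fibroblast line | medium = DMEM plus 5-aza-dC sensitizer | schedule = 3 days compound exposure | benchmarks = positive control ellipticine, 6 µM final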
DENV2 CPE rescue – protects cells from dengue virus 2 cytopathic effect; AID 651640; DENV2-infected cells, cytopathic effect rescue, plate reader; CPE inhibition, % at 9.99 µM; hit rate 1.7% among 350,000; in the data active = CPE inhibition above about 20%, passing the limit was not always enough; tested in BHK-21 cells;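 note: 0% = median of neutral control wells and 100% = median of positive control wells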
S100A4 inh HTS – S100A4-myosin IIA interaction inhibition | S100A4/TAMRA-MyoIIA peptide fluorescence polarization | P26447 | hit rate 0.14% among 360,000 | inhibition, % at 10.7 µM | AID 652163;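 active = mean inhibition of at least 70% across replicates, with every replicate also reaching that level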
Target sequence (P26447 whole entry, looked up): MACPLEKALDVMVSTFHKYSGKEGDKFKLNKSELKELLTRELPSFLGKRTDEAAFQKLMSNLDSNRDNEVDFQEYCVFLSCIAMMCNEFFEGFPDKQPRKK
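Material: S100A4 monomer (human). Medium: Calcium-containing HEPES buffer, pH 7.2. Probe or stimulus: labelled myosin peptide probe, 5 nM. Compound dosing: one concentration per compound. Timing: polarization read 5 min after assay mix addition, stable 5–60 min. Benchmarks: DMSO as neutral control, TFP as positive control.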
* hit, by the source's call. Hits are enriched below; roughly 2% of the tested compounds scored in any of these assays.

What do the screens show for `O=C(C[C@@H]1CC[C@@H]2[C@H](COC[C@@H](O)CN2C(=O)Nc2ccc(Cl)c(Cl)c2)O1)NCc1ccc(Cl)c(Cl)c1`?
E-selectin induc: 0; XiGFP reactiv: 0; DENV2 CPE rescue: -20; S100A4 inh HTS: -1

Results for Cc1cccc(NS(=O)(=O)c2ccc(S(=O)(=O)N3CCCC3)cc2)c1 ?
E-selectin induc: 206*; XiGFP reactiv: 0; DENV2 CPE rescue: inconclusive; S100A4 inh HTS: -2

How did Cc1nc(CSc2n[nH]c(=O)n2-c2ccccc2)cs1 do in these assays?
E-selectin induc: 0; XiGFP reactiv: 0; DENV2 CPE rescue: -2; S100A4 inh HTS: -8

What do the screens show for `Cc1ccc(-c2cc(C(=O)O)c3cc(Br)ccc3n2)s1`?
E-selectin induc: 0; XiGFP reactiv: 0; DENV2 CPE rescue: 5; S100A4 inh HTS: -9

What do the screens show for `CC(C)(C)C(=O)NC1(C(F)(F)F)NC(=O)N(CCc2ccccc2)C1=O` (stereo not drawn)?
E-selectin induc: 0; XiGFP reactiv: 0; DENV2 CPE rescue: 1; S100A4 inh HTS: -2

What do the screens show for `O=C(C[C@@H]1CC[C@@H](NC(=O)CC2CC2)[C@@H](CO)O1)NCC(F)(F)F`?
E-selectin induc: 0; XiGFP reactiv: 0; DENV2 CPE rescue: 62*; S100A4 inh HTS: 20

Results for CNC[C@H]1OCCCC[C@@H](C)Oc2ccc(NC(=O)Nc3ccc(OC)cc3)cc2C(=O)N([C@@H](C)CO)C[C@H]1C ?
E-selectin induc: 0; XiGFP reactiv: 0; DENV2 CPE rescue: -16; S100A4 inh HTS: 2

How did Cc1ccccc1C(=O)N1CCC(C(=O)NN2C(=O)NC3(CCCCC3)C2=O)CC1 do in these assays?
E-selectin induc: 264*; XiGFP reactiv: 0; DENV2 CPE rescue: -6; S100A4 inh HTS: 2

What do the screens show for `CC1CCC(NC(=O)CCN2C(=O)C3CC=CCC3C2=O)CC1` (stereo not drawn)?
E-selectin induc: -1; XiGFP reactiv: 0; DENV2 CPE rescue: -4; S100A4 inh HTS: 7

Results for C[C@@H]1CN([C@@H](C)CO)C(=O)Cc2cc(NC(=O)Nc3ccccc3)ccc2O[C@H]1CN(C)Cc1ccc(Cl)c(Cl)c1 ?
E-selectin induc: 0; XiGFP reactiv: -1; DENV2 CPE rescue: 38*; S100A4 inh HTS: -6

How did C[C@H]1CN([C@@H](C)CO)C(=O)c2cc(NC(=O)Nc3cccc4ccccc34)ccc2O[C@H]1CN(C)C(=O)Nc1ccc(F)cc1 do in these assays?
E-selectin induc: 0; XiGFP reactiv: 0; DENV2 CPE rescue: -11; S100A4 inh HTS: -5

How did O=C(NCC1CCCO1)c1cc(NS(=O)(=O)c2cccs2)cc(NS(=O)(=O)c2cccs2)c1 (stereo not drawn) do in these assays?
XiGFP reactiv: 0; DENV2 CPE rescue: 11; S100A4 inh HTS: -4

Results for COc1ccc(CN2C[C@H](C)[C@@H](OC)CN(C)C(=O)c3cc(NC(=O)c4nc5ccccc5s4)ccc3OC[C@@H]2C)cc1 ?
E-selectin induc: 0; XiGFP reactiv: 0; DENV2 CPE rescue: 31*; S100A4 inh HTS: -31

What do the screens show for `COc1ccc(CNC(=O)[C@H](C)N2C(=O)N3CCc4c([nH]c5ccc(OC)cc45)[C@@]3(C)C2=O)cc1`?
DENV2 CPE rescue: 5; S100A4 inh HTS: -3

Results for Cc1noc(C)c1NC(=O)Nc1ccc2c(c1)CC(=O)N([C@@H](C)CO)C[C@H](C)[C@@H](CN(C)C(=O)Nc1ccc(F)cc1)O2 ?
E-selectin induc: 73*; XiGFP reactiv: 0; DENV2 CPE rescue: -2; S100A4 inh HTS: 8

What do the screens show for `O=C(NCc1ccccc1)[C@@H]1[C@@H](CO)[C@@H]2Cn3c(cccc3=O)[C@@H]2N1Cc1ccccc1F`?
E-selectin induc: -1; XiGFP reactiv: 0; DENV2 CPE rescue: 23*; S100A4 inh HTS: 0

Results for Cc1ccc(S(=O)(=O)NCc2csc(-c3cccs3)n2)cc1 ?
E-selectin induc: 7; XiGFP reactiv: 0; DENV2 CPE rescue: -3; S100A4 inh HTS: 3

What do the screens show for `COc1cccc(/C=C/C(=O)NCCc2ccc(OC)c(OC)c2)c1`?
XiGFP reactiv: 0; DENV2 CPE rescue: 99*; S100A4 inh HTS: 3

Results for COc1cc(/C=C/C(=O)O)cc(S(=O)(=O)NCCO)c1OC ?
XiGFP reactiv: 0

What do the screens show for `Cc1ccccc1OCCC(=O)NNC(=O)c1ccccc1F`?
E-selectin induc: 1; XiGFP reactiv: 0; DENV2 CPE rescue: 3; S100A4 inh HTS: -5

Results for COc1ccc(C(=O)Nc2ccc(N3CCN(C(=O)c4cccs4)CC3)cc2)cc1Br ?
E-selectin induc: 0; XiGFP reactiv: 0; DENV2 CPE rescue: inconclusive; S100A4 inh HTS: -1

Source: PubChem
